Compound activity deposited in PubChem BioAssay by The Scripps Research Institute Molecular Screening Center.
Shown are actives, neighbours in structure and some others; about 2.8% of the full set was active somewhere.
PAFAH2 inh – PAFAH2 enzyme inhibitors, primary screen, biochemical, fluorescence polarization, human. recombinant PAFAH2, FP-rhodamine activity probe. Platelet-activating factor acetylhydrolase 2, cytoplasmic (Homo sapiens), Q99487. actives 0.99% (n = 340,000). AID 492956, 2010. inhibition, % at 3.39 µM;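 active = inhibition above the mean over all tested compounds plus 3 SD, cut at about 30% in these data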;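 note: inhibitors block probe labeling of enzyme so polarization drops; 0% = enzyme with DMSO and 100% = wells lacking PAFAH2 protein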
HTRA1 inh – HTRA1 serine protease inhibitors, primary screen, biochemical, fluorescence polarization, HTS; Q92743; recombinant HTRA1, FP-rhodamine activity-based probe; inhibition, % at 5.96 µM; actives 0.5% (n = 340,000); AID 504803, 2011; in the data active = inhibition above about 36%;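 note: 0% = enzyme with DMSO and 100% = wells lacking enzyme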
PAFAH1B2 FP inh – PAFAH1B2 enzyme inhibitors, primary screen, biochemical, fluorescence polarization, human | Platelet-activating factor acetylhydrolase IB subunit alpha2 (Homo sapiens), P68402 | recombinant PAFAH1B2, FP-rhodamine activity probe | inhibition, % at 3.39 µM | actives 1.2% (n = 340,000);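 active = inhibition above the mean of all tested compounds plus 3 SD, cut at about 24% in these data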;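 note: 0% = enzyme with DMSO and 100% = wells lacking PAFAH1B2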
mABHD4 FP – ABHD4 inhibitors, primary screen, biochemical, fluorescence polarization, mouse. (Lyso)-N-acylphosphatidylethanolamine lipase (Mus musculus), Q8VD66. inhibition, % at 8.92 µM. AID 720543, 2013. actives 0.54% (n = 370,000). purified mABHD4, FP-Rh probe fluorescence polarization;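 active = inhibition exceeding the mean over every tested compound plus 3 SD, cut at about 30% in these data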;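 note: 0% = plate median of compound wells and 100% = S159A mutant with DMSO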
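Material: mouse ABHD4 enzyme, wild type; Benchmarks: S159A mutant high control, sample median low control; Buffer or medium: HEPES pH 7.0, NaCl, Pluronic buffer; Signal: fluorescence polarization; Read-out: percent inhibition of probe binding, normalized to plate controls; Timing: pre-incubation 45 min, probe exposure 60 min, at 25 °C; Dosing: 8.92 µM, single dose.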
PAFAH1B3 FP inh – PAFAH1B3 enzyme inhibitors, primary screen, biochemical, fluorescence polarization, human. actives 0.28% (n = 340,000). recombinant PAFAH1B3, FP-rhodamine probe. inhibition, % at 3.39 µM. Platelet-activating factor acetylhydrolase IB subunit alpha1 (Homo sapiens), Q15102;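 active = inhibition above the screen-wide average of all tested compounds plus 3 SD, cut at about 25% in these data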;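 note: 0% = enzyme with DMSO only and 100% = wells lacking PAFAH1B3 protein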
Target sequence (Q15102 whole entry, looked up): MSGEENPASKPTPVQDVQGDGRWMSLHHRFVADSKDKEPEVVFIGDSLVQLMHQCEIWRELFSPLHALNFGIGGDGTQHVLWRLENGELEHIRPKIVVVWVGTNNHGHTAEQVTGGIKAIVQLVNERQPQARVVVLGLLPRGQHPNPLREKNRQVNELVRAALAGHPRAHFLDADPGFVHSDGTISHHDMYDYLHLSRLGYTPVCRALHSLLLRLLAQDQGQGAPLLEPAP
pPAFAH FP inh – pPAFAH enzyme inhibitors, primary screen, biochemical, fluorescence polarization, human; AID 463082, 2010; inhibition, % at 3.39 µM; recombinant pPAFAH, FP-rhodamine probe fluorescence polarization; actives 1.5% (n = 330,000); Platelet-activating factor acetylhydrolase (Homo sapiens), Q13093;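 active = inhibition above the mean inhibition across the screen plus 3 SD, cut at about 25% in these data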;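 note: inhibitors block binding of the rhodamine activity-based probe so polarization drops; 0% = enzyme with DMSO and 100% = wells lacking pPAFAH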
Target sequence (Q13093 whole entry, looked up): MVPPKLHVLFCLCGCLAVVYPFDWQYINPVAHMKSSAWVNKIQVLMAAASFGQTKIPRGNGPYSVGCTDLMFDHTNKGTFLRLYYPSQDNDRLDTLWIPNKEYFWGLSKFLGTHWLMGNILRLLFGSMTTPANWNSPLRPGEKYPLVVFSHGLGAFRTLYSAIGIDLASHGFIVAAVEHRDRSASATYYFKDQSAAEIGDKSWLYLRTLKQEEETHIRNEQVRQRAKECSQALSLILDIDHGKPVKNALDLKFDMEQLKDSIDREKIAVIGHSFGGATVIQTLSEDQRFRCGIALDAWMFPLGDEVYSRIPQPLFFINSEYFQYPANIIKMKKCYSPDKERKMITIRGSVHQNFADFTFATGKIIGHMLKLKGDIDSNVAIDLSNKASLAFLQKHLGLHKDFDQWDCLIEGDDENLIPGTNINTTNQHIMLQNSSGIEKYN
* marks the source's active call; other numbers are inactive results; . = no result given.

SMILES | PAFAH2 inh | HTRA1 inh | PAFAH1B2 FP inh | mABHD4 FP | PAFAH1B3 FP inh | pPAFAH FP inh
Cc1nc(N)nc(N)c1/C=C/C(C)(C)c1ccc(Cl)cc1 | 5.8 | -0.8 | 41.8* | 25.0 | -0.3 | .
CCCCNc1cc(C(=O)O)cc(S(N)(=O)=O)c1Oc1ccccc1 | 6.4 | 1.8 | 16.1 | -8.6 | 14.7 | 6.1
CC(=O)CC[C@@H]1CC[C@]2(CCCN(C(=O)c3ccccc3)C2)O1 | . | . | . | -0.4 | . | .
Cc1noc(C)c1C(c1ccccc1)c1ccccc1 | -3.0 | -6.8 | 28.9* | . | 0.9 | 2.1
COc1ccc(NC(=O)N(C)C[C@H]2Oc3ccc(NC(=O)Cc4ccccc4)cc3CC(=O)N([C@H](C)CO)C[C@H]2C)cc1 | -3.4 | -0.6 | 1.1 | -3.0 | 6.2 | 31.2*
COc1ccc(C(=O)CC(=O)Nc2ccc([N+](=O)[O-])cc2)cc1 | 6.8 | 30.4 | -8.5 | -15.1 | -33.9 | 27.1*
Cn1c(SCC(=O)N/N=C/C=C\c2ccco2)nc2ccccc21 | 7.4 | 0.0 | -0.4 | 8.3 | 0.7 | 10.2
CC(=NNc1ccc2ccccc2n1)c1ccccn1 | . | . | . | 2.9 | . | .
Cc1cccc(CCNC(=O)Cn2nc(-c3ccccc3)ccc2=O)c1 | . | . | . | -0.8 | . | .
NNC(=O)c1nn(-c2ccc(Cl)cc2)cc1O | -9.8 | 28.3 | 2.4 | 12.2 | 8.4 | 34.5*
Cc1cc(C)nc(SCC(=O)N/N=C/c2cccn2-c2ccc(O)cc2)n1 | 10.1 | 1.2 | 28.4* | 8.2 | 3.0 | 5.5
CC1CC(NC(=O)C2(C)CC2(Cl)Cl)CC(C)(C)C1 (configuration not stated) | -1.2 | -5.5 | 26.0* | -8.8 | 1.6 | -4.0
COc1ccccc1N1CCN(CCN2C(=O)CC(=C3c4ccccc4-c4ccccc43)C2=O)CC1 | . | . | . | . | . | 29.0*
O=[N+]([O-])c1cc(-c2ccc(/C=N\n3cnnc3)o2)cc([N+](=O)[O-])c1 | 3.4 | 30.0 | 1.4 | 22.7 | 5.4 | 27.3*
Cc1cc([N+](=O)[O-])cc(/C=N/n2c(C)nc3ccccc3c2=O)c1O | 11.3 | 6.0 | 1.7 | 0.7 | 12.7 | 10.8
CC(C)(C)CCNc1nc(-c2ccccn2)nnc1-c1ccccc1 | . | . | . | 17.2 | . | .
COC(=O)[C@H](C(C)C)N(Cc1cn(Cc2ccccc2)nn1)S(=O)(=O)c1ccccc1Br | . | . | . | -1.2 | . | .
COCc1cccc(-c2cc(C(=O)OC)c3n(c2=O)CCC3)c1 | . | . | . | 1.6 | . | .
O=C(COC(=O)C1CC2C=CC1C2)Nc1ccccc1F (configuration not stated) | 34.5* | 6.7 | -1.4 | 4.3 | 3.4 | 23.8
O=C(NCCCN1CCOCC1)c1cccc(S(=O)(=O)Nc2ccc(F)cc2)c1 | 3.0 | -9.3 | 2.7 | 0.0 | -2.9 | 27.0*
COc1ccc2[nH]c(C(=O)O)c(NS(=O)(=O)c3ccc(C)c(C)c3)c2c1 | 6.6 | 6.5 | 18.3 | 8.9 | 8.6 | 10.1
c1ccc(CSc2nnc3c(n2)OC(c2ccco2)Nc2ccccc2-3)cc1 (configuration not stated) | 23.2 | -3.7 | 6.0 | . | 0.0 | 26.4*
Cc1cccc(OC(C)CCN2CCC(C(O)(c3ccccc3)c3ccccc3)CC2)c1 (configuration not stated) | . | . | . | 1.6 | . | .
Cc1ccc(O)c(O)c1 | . | . | . | . | . | 13.1
Cc1ccccc1COC(=O)c1cc([N+](=O)[O-])ccc1N1CCOCC1 | -13.6 | -16.7 | 3.8 | -7.8 | -3.8 | 3.7
SMILES | PAFAH2 inh | HTRA1 inh | PAFAH1B2 FP inh | mABHD4 FP | PAFAH1B3 FP inh | pPAFAH FP inh
CC(NC(=O)CSc1ncccc1C(=O)O)C1CC2CCC1C2 (configuration not stated) | 8.1 | 3.5 | 29.2* | -1.1 | 0.0 | 2.8
CC(C)Cn1c(-c2cc([N+](=O)[O-])ccc2Cl)nc2c1c(=O)[nH]c(=O)n2Cc1ccccc1 | -0.9 | -6.8 | 2.3 | -6.8 | -3.3 | 25.3*
Nc1ccc2c(c1)C(=O)c1ccccc1-2 | 5.7 | 5.3 | 3.0 | 13.8 | 5.3 | 2.7
O=C(O)c1cc(-c2ccc(Cl)c(Cl)c2)n(-c2ccccc2)n1 | -1.8 | -1.1 | 28.8* | 9.8 | 0.9 | 5.7
Cc1ccccc1NS(=O)(=O)c1ccc(OCC(=O)NCc2ccccn2)cc1 | 10.6 | -3.4 | 1.7 | 0.2 | 10.3 | 28.7*
CCOC(=O)c1c(NC(=O)COc2ccccc2OCC)sc2c1CC(C)(C)NC2(C)C | 4.5 | -12.5 | 3.7 | . | 0.4 | 5.7
COC(=O)C1=C(C)N(C)C(=NCc2cccc(C(F)(F)F)c2)NC1c1ccc(F)cc1 (configuration not stated) | . | . | . | 7.3 | . | .
O=C(COC(=O)Cc1cccs1)Nc1ccc(OC(F)(F)F)cc1 | 6.1 | 0.5 | 2.6 | 107.6* | -6.8 | 18.0
Cc1cccc(-c2cccc3c4c([nH]c23)[C@@H]2C[C@H](N(C)C(=O)c3ccco3)[C@H]([C@H](C)O)C(=O)N2CC4)c1 | . | . | . | -4.5 | . | .
CN1CCN(S(=O)(=O)c2ccc(Sc3nnc(-c4cccs4)n3-c3ccccc3)nc2)CC1 | -0.7 | -1.1 | 33.2* | 9.0 | 0.0 | 3.9
O=C(Nc1ccc(Cl)cc1)[C@@H]1[C@@H]2C(=O)N(c3ccc4ccccc4c3)C(=O)[C@@H]2[C@H]2C=CC=NN21 | 32.8* | -26.1 | 4.5 | -8.7 | 4.2 | 29.4*
Cc1cccc(OCC(=O)NCC(=O)N/N=C/c2cc(Br)cc(Br)c2O)c1 | 13.4 | 18.0 | 34.0* | -6.2 | 7.7 | 24.0
O=C(N/N=C/C1=C(N2CCOCC2)C(=C\c2ccccc2)/CC1)Nc1ccccc1 | -4.4 | -3.0 | 1.5 | 8.7 | 3.7 | 2.2
CC(C)C[C@H]1COc2cc(F)ccc2S(=O)(=O)N1C | . | . | . | 5.5 | . | .
COC(=O)C1=C(CSc2nc3c(cc2C#N)CN(C)CC3)OC(N)=C(C#N)C1c1ccccc1F (configuration not stated) | 15.2 | 16.7 | 10.7 | . | 8.8 | 28.4*
COc1ccc2c(CC(=O)OCC(=O)Nc3cccc(C)c3)coc2c1 | -2.6 | -20.4 | -3.6 | 2.7 | 10.4 | 32.9*
COc1cc(S(=O)(=O)Nc2cccc(C)c2)ccc1NC(=O)c1cccnc1 | -7.2 | -6.2 | -1.7 | -0.5 | -2.1 | 30.2*
CCN(Cc1ccccc1)C(=O)COc1cc(=O)n(CC)c2ccccc12 | 4.0 | -10.1 | 6.8 | -4.9 | 1.8 | 5.9
CC1CCC2C(C1)c1sc(=O)[nH]c1SC2(C)C (configuration not stated) | -2.4 | -11.7 | 67.6* | 1.6 | 5.5 | 2.1
